Key:
[1] = Drug metabolism in human liver microsomes assessed as (1Z,4E)-5-(1-sec-butyl-1H-imidazol-2-yl)-1-hydroxy-1-(2-methyl-4-(trifluoromethyl)thiazol-5-yl)penta-1,4-dien-3-one formation at 10 mM after 60 mins by UHPLC analysis; format: ADME, microsome
Outline: (§1)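 Pooled human liver microsomes in potassium phosphate buffer (pH 7.4) with NADPH solutions A and B were preincubated for 5 min at 37 °C. Compound was then added from a 10 mM stock (3 μL into 300 μL total) and incubated 60 min at 37 °C. Reactions were quenched with an equal volume of methanol and centrifuged (10,000 × g, 4 min, 4 °C). Supernatant went to UHPLC–high-resolution MS for metabolite identification.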

PC-3 [2] = assay: Induction of apoptosis in human PC3 cells assessed as viable cells at 15 uM after 16 hrs by F2N12S/CYTOX AADvanced double staining-based flow cytometric method (reference value: 95%); format: functional; details: PC-3, 16 h, read-out: Activity
LNCaP = assay: Antiproliferative activity against human LNCAP cells assessed as decrease in cell viability after 3 days by WST assay; format: functional, cell-based; details: 72 h
Outline: (§2)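 Cells were seeded at 3,200 per well. PC-3 and LNCaP were grown in RPMI-1640 and DU-145 in EMEM, each with 10% FBS and 1% penicillin/streptomycin, at 37 °C and 5% CO2. Cells were exposed for 3 days to at least five concentrations, with DMSO as vehicle control. WST-1 reagent was then added for 3 h at 37 °C and absorbance read at 430 nm. IC50 came from linear inhibition, averaged over triplicates.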

[3] = Antiproliferative activity against human LNCaP95 cells expressing androgen receptor splice variants assessed as decrease in cell viability after 5 days by trypan blue exclusion assay; format: functional, cell-based; details: LNCaP-95, 120 h
PC-3 [4] = assay: Induction of apoptosis in human PC3 cells assessed as late apoptotic/necrotic cells at 15 uM after 16 hrs by F2N12S/CYTOX AADvanced double staining-based flow cytometric method (reference value: 3%); format: functional
PC-3 [5] = assay: Induction of apoptosis in human PC3 cells assessed as viable cells at 30 uM after 16 hrs by F2N12S/CYTOX AADvanced double staining-based flow cytometric method (reference value: 95%); format: functional; details: PC-3, 16 h, read-out: Activity
VCaP = assay: Antiproliferative activity against human VCaP cells expressing androgen receptor splice variants assessed as decrease in cell viability after 5 days by trypan blue exclusion assay; format: functional, cell-based; details: 120 h
PC-3 [6] = assay: Induction of apoptosis in human PC3 cells assessed as early apoptotic cells at 40 uM after 16 hrs by F2N12S/CYTOX AADvanced double staining-based flow cytometric method (reference value: 2%); format: functional
PC-3 [7] = assay: Induction of apoptosis in human PC3 cells assessed as early apoptotic cells at 30 uM after 16 hrs by F2N12S/CYTOX AADvanced double staining-based flow cytometric method (reference value: 2%); format: functional
Rattus norvegicus = assay: Acute toxicity in Sprague-Dawley rat at 10 mg/kg administered via oral gavage; format: organism-based; details: in vivo
Outline: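 Male Sprague-Dawley rats (250–300 g, n = 4) each received a single 10 mg/kg oral gavage dose. The vehicle was 5% DMSO, 40% polyethylene glycol 400 and 55% saline. Blood was drawn from the lateral tail vein at 1, 3, 6 and 24 h for plasma drug levels. Toxicity was scored as observed deaths after dosing.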

[8] = Drug metabolism in human liver microsomes assessed as (1E,4E)-1-(1-sec-butyl-4-hydroxy-1H-imidazol-2-yl)-5-(2-methyl-4-(trifluoromethyl)thiazol-5-yl)penta-1,4-dien-3-one formation at 10 mM after 60 mins by UHPLC analysis; format: ADME, microsome; outline: as §1
PC-3 [9] = assay: Induction of apoptosis in human PC3 cells assessed as late apoptotic/necrotic cells at 5 uM after 16 hrs by F2N12S/CYTOX AADvanced double staining-based flow cytometric method (reference value: 3%); format: functional
PWR-1E [10] = assay: Potency index, ratio of curcumin IC50 to test compound IC50 for human PWR-1E cells expressing androgen receptor and PSA; format: functional
PC-3 [11] = assay: Cell cycle arrest in human PC3 cells assessed as accumulation at G0/G1 phase at 5 uM after 24 hrs by propidium iodide staining-based flow cytometric method (reference value: 59 to 62%); format: functional
PC-3 [12] = assay: Induction of apoptosis in human PC3 cells assessed as late apoptotic/necrotic cells at 30 uM after 16 hrs by F2N12S/CYTOX AADvanced double staining-based flow cytometric method (reference value: 3%); format: functional
[13] = Drug metabolism in human liver microsomes assessed as (1Z,4E)-1-(1-sec-butyl-1H-imidazol-2-yl)-1-hydroxy-5-(2-methyl-4-(trifluoromethyl)thiazol-5-yl)penta-1,4-dien-3-one formation at 10 mM after 60 mins by UHPLC analysis; format: ADME, microsome; outline: as §1
PWR-1E [14] = assay: Antiproliferative activity against human PWR-1E cells expressing androgen receptor and PSA assessed as decrease in cell viability after 3 days by WST assay; format: functional, cell-based; details: 72 h
Outline: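 Non-malignant prostate epithelial PWR-1E (adenovirus 12/SV40-immortalized) was seeded at 5,000 per well. Cells were exposed for 3 days at 37 °C in a CO2 incubator to at least five concentrations, with DMSO as vehicle control. WST-1 reagent was then added for 3 h at 37 °C and absorbance read at 430 nm. IC50 came from linear inhibition, as the mean of triplicate determinations.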

PC-3 [15] = assay: Induction of apoptosis in human PC3 cells assessed as late apoptotic/necrotic cells at 20 uM after 16 hrs by F2N12S/CYTOX AADvanced double staining-based flow cytometric method (reference value: 3%); format: functional
DU-145 [16] = assay: Potency index, ratio of curcumin IC50 to test compound IC50 for human DU145 cells; format: functional
PC-3 [17] = assay: Cell cycle arrest in human PC3 cells assessed as accumulation at G2 phase at 5 uM after 24 hrs by propidium iodide staining-based flow cytometric method (reference value: 24%); format: functional
PC-3 [18] = assay: Induction of apoptosis in human PC3 cells assessed as early apoptotic cells at 5 uM after 16 hrs by F2N12S/CYTOX AADvanced double staining-based flow cytometric method (reference value: 2%); format: functional
[19] = Plasma concentration in Sprague-Dawley rat at 10 mg/kg administered via oral gavage measured at 1 hr by HPLC-MS/MS analysis; format: ADME, organism-based
PC-3 [20] = assay: Induction of apoptosis in human PC3 cells assessed as early apoptotic cells at 15 uM after 16 hrs by F2N12S/CYTOX AADvanced double staining-based flow cytometric method (reference value: 2%); format: functional
PC-3 [21] = assay: Induction of apoptosis in human PC3 cells assessed as viable cells at 10 uM after 16 hrs by F2N12S/CYTOX AADvanced double staining-based flow cytometric method (reference value: 95%); format: functional; details: PC-3, 16 h, read-out: Activity
[22] = Plasma concentration in Sprague-Dawley rat at 10 mg/kg administered via oral gavage measured after 1 day by HPLC-MS/MS analysis; format: ADME, organism-based
[23] = Plasma concentration in Sprague-Dawley rat at 10 mg/kg administered via oral gavage measured at 6 hrs by HPLC-MS/MS analysis; format: ADME, organism-based
PC-3 [24] = assay: Induction of apoptosis in human PC3 cells assessed as viable cells at 40 uM after 16 hrs by F2N12S/CYTOX AADvanced double staining-based flow cytometric method (reference value: 95%); format: functional; details: PC-3, 16 h, read-out: Activity
DU-145 [25] = assay: Antiproliferative activity against human DU145 cells assessed as decrease in cell viability after 3 days by WST assay; format: functional, cell-based; details: DU-145, 72 h; outline: as §2

In the case of CCC(C)n1ccnc1/C=C/C(=O)/C=C/c1sc(C)nc1C(F)(F)F (stereo not drawn), the Drug metabolism [1] is reported as “Metabolite_Detected”, the viability at 15 µM (PC-3 [2]) is reported as 54% and the IC50 (LNCaP) is reported as 220 nM. The IC50 [3] was 370 nM, the Activity (PC-3 [4]) was 33% and the viability at 30 µM (PC-3 [5]) was 34%. The IC50 (VCaP) was 350 nM, the Activity (PC-3 [6]) was 25% and the Activity (PC-3 [7]) was 20%. For the same compound, the Activity (Rattus norvegicus) was “Non-Toxic”, the Drug metabolism [8] was “Metabolite_Detected” and the Activity (PC-3 [9]) was 39%. For the same compound, the “Ratio IC50” value (PWR-1E [10]) was 81, the Activity (PC-3 [11]) was 66% and the Activity (PC-3 [12]) was 46%. For the same compound, the Drug metabolism [13] was “Metabolite_Detected”, the IC50 (PWR-1E [14]) was 110 nM and the Activity (PC-3 [15]) was 23%. For the same compound, the “Ratio IC50” value (DU-145 [16]) was 75, the Activity (PC-3 [17]) was 21% and the Activity (PC-3 [18]) was 11%. It also gave a concentration at 1 h [19] of 361 ng/mL, an Activity (PC-3 [20]) of 13% and a viability at 10 µM (PC-3 [21]) of 49%. It also gave a concentration at 24 h [22] of 230 ng/mL, a concentration at 6 h [23] of 1940 ng/mL and a viability at 40 µM (PC-3 [24]) of 22%. For the same compound, the IC50 (DU-145 [25]) was 350 nM.
